# Assay results published in ChEMBL document CHEMBL3804799, “Synthesis and Biological Evaluation of Novel σ1 Receptor Ligands for Treating Neuropathic Pain: 6-Hydroxypyridazinones” (J Med Chem, 2016).
# Legend:
# Rattus norvegicus [1] = assay: Effect on mechanical allodynia in sham-operated Sprague-Dawley rat at 20 to 80 mg/kg, po administered as bid on days 15th to 18th; type: ADME, organism-based; settings: in vivo
# Procedure, shortened: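 Sciatic nerve CCI in SD rats (Bennett–Xie) under 5% chloral hydrate: four loose 4-0 silk ligatures on the right sciatic nerve, about 1 cm proximal to the trifurcation. Oral dosing in 0.5% methylcellulose (10 mL/kg), twice daily on days 15–18. Testing followed the first dose on day 15 and the last dose on day 18. Mechanical withdrawal threshold by von Frey up–down method, four samplings averaged. 10 rats/group.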
# Rattus norvegicus [2] = assay: Effect on thermal hypersensitivity in sham-operated Sprague-Dawley rat at 20 to 80 mg/kg, po administered as bid on days 15th to 18th; type: ADME, organism-based; settings: in vivo
# Procedure, shortened: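 CCI or sham SD rats, 10 per group, dosed orally in 0.5% methylcellulose (10 mL/kg) twice daily on days 15–18. Tested after the first dose on day 15 and the last dose on day 18. Plantar test: after 30 min acclimation on a glass floor, radiant heat was applied under the hind paw and withdrawal latency recorded. 30 s cutoff; mean of four samplings.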
# [3] = Acute toxicity in po dosed Kun Ming mouse assessed as mortality after 24 hrs; type: organism-based; settings: in vivo
# Procedure, shortened: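 Mice, 10 per group, given a single oral dose (10 mL/kg) of 0.5% methylcellulose vehicle or test compound at 200, 500, 1000, 1500 or 2000 mg/kg. Survivors were counted 24 h after dosing and percent mortality per group was calculated. LD50 was derived by statistical analysis.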
# [4] = Tmax in Sprague-Dawley rat at 80 mg/kg, po administered through gavage by LC-MS/MS analysis; type: ADME, organism-based; settings: in vivo
# Procedure, shortened: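 SD rats, n = 3/group. Dosing was either 5 mg/kg iv via tail vein in saline or 80 mg/kg by oral gavage as a suspension in 0.5% methylcellulose. Serial tail-vein blood was drawn into heparinized tubes at 0.5, 1, 2, 3, 4, 5, 6, 8 and 24 h. Plasma was separated, proteins precipitated with acetonitrile, and samples analysed by LC/MS.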
# [5] = target: T1, 5-hydroxytryptamine receptor 1A (Rattus norvegicus) (UniProt P19327); assay: Displacement of [3H]-8-OH-DPAT from 5HT1A receptor in rat cerebral cortex at 1 uM after 30 mins by liquid scintillation counting analysis; type: tissue-based
# T1 sequence (whole entry): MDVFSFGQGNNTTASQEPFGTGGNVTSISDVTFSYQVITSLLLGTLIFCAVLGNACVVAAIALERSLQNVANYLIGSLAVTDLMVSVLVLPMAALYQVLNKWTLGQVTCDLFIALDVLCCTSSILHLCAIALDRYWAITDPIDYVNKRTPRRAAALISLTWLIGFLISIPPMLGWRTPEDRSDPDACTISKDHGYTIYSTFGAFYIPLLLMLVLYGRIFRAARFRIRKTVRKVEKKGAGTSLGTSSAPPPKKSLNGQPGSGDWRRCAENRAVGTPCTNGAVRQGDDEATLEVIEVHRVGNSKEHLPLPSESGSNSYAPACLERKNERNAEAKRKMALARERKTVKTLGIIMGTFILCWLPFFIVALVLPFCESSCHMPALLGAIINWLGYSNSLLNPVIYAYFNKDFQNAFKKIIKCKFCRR
# [6] = target: 5-hydroxytryptamine receptor 2A (Rattus norvegicus) (UniProt P14842); assay: Displacement of [3H]-ketanserin from 5HT2A receptor in rat cerebral cortex at 1 uM after 15 mins by liquid scintillation counting analysis; type: tissue-based
# 5-hydroxytryptamine receptor 2A (Rattus norvegicus), sequence (P14842 whole entry): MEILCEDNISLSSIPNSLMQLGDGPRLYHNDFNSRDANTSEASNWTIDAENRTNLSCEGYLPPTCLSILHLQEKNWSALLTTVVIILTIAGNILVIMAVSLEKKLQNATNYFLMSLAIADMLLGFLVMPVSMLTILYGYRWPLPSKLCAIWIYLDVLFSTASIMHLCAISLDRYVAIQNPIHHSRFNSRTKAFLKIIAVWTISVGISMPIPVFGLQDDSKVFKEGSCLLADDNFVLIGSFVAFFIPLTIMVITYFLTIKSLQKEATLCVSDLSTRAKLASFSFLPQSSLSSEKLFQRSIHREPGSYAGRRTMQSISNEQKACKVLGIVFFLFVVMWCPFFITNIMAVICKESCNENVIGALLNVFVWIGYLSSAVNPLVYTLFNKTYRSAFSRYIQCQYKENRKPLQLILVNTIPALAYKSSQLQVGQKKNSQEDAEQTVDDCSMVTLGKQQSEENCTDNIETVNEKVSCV
# Mus musculus [7] = type: toxicity, organism-based, Kun Ming; settings: in vivo, po, 40 mg/kg
# [8] = target: Mu-type opioid receptor (Homo sapiens) (UniProt P35372); assay: Displacement of [3H]-diprenorphine from human mu-opiod receptor expressed in CHO cells at 1 uM after 150 mins by liquid scintillation counting analysis; type: cell-based
# Mu-type opioid receptor (Homo sapiens), sequence (P35372 whole entry): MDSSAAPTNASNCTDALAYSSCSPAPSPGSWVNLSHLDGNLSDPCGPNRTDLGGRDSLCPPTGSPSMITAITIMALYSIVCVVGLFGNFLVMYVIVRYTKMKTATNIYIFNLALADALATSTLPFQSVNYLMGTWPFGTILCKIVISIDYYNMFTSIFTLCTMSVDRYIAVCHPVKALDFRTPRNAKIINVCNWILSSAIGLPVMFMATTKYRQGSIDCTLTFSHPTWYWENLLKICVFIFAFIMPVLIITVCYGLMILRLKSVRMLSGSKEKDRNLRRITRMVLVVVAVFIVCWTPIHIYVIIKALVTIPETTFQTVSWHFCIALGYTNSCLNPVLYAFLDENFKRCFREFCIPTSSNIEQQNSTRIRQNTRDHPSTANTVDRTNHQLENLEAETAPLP
# [9] = target: Cannabinoid receptor 2 (Homo sapiens) (UniProt P34972); assay: Displacement of [3H]-CP-55940 from human CB2 receptor expressed in HEK cells at 1 uM after 90 mins by liquid scintillation counting analysis; type: cell-based; settings: HEK293
# Cannabinoid receptor 2 (Homo sapiens), sequence (P34972 whole entry): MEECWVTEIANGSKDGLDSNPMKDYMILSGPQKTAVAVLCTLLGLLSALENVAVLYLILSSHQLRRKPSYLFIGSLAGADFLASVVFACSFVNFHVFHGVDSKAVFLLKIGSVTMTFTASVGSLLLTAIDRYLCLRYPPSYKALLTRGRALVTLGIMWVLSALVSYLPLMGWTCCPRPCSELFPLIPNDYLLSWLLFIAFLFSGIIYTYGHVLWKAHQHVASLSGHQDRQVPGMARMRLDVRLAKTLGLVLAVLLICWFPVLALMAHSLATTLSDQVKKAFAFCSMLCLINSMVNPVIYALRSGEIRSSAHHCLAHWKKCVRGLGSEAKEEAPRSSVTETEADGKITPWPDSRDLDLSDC
# [10] = target: Sodium-dependent serotonin transporter (Rattus norvegicus) (UniProt P31652); assay: Inhibition of 5HT transporter in rat cerebral cortex assessed as [3H]-paroxetine uptake at 1 uM after 10 mins by liquid scintillation counting analysis; type: tissue-based
# Sodium-dependent serotonin transporter (Rattus norvegicus), sequence (P31652 whole entry): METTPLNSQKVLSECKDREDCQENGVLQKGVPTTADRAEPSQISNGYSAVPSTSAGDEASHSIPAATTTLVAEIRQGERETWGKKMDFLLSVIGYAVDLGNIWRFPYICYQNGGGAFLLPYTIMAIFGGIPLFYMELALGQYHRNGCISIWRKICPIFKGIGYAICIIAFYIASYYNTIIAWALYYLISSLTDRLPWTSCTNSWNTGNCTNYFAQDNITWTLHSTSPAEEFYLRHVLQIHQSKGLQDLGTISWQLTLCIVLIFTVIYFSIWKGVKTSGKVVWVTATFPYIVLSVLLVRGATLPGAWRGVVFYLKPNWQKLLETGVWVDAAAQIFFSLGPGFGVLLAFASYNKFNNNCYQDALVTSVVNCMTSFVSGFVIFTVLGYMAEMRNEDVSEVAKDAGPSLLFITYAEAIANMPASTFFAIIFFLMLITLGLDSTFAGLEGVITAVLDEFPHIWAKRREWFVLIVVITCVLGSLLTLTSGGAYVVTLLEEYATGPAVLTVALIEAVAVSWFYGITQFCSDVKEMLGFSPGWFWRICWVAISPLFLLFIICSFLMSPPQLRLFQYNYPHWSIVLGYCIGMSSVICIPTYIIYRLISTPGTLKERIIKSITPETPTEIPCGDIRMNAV
# Mus musculus [11] = type: toxicity, organism-based, Kun Ming; settings: in vivo, po, 160 mg/kg
# Mus musculus [12] = type: toxicity, organism-based, Kun Ming; settings: in vivo, po, 80 mg/kg
smiles,measurement,setting,value
O=c1ccc(OCCCN2CCCCC2)nn1-c1ccc(Cl)c(Cl)c1,Activity,Rattus norvegicus [1],Non-toxic
same,Activity,Rattus norvegicus [2],Non-toxic
same,LD50 at 24 h,[3],> 2000 mg/kg
same,Tmax,[4],19.8 min
same,inhibition,[5],< 50%
same,inhibition,[6],< 50%
same,Activity,Mus musculus [7],22826.6 mm
same,inhibition,[8],< 50%
same,inhibition,[9],< 50%
same,inhibition,[10],< 50%
same,Activity,Mus musculus [11],16458.3 mm
same,Activity,Mus musculus [12],18282.4 mm
